Measurements taken from ChEMBL document CHEMBL1141657, “Synthesis, structure elucidation and identification of antitumoural properties of novel fused 1,2,4-triazine aryl derivatives” (Eur J Med Chem, 2008).
Active and inactive are the calls of the source. No cut-off for these calls is given here.

How the values were obtained:
SiHa [1] = assay: Growth inhibition of human SiHa cells assessed as BrdU incorporation at 163.0 uM after 72 hrs by spectrophotometry; assay type: functional; settings: read-out: GI
How it was run: (§1)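 Cells were seeded at 10⁴ cells/mL and preincubated. Compounds were dissolved in DMSO and added at two fixed concentrations, then incubated for 72 h. End-point was BrdU labelling with ELISA detection, read spectrophotometrically. Result is % growth inhibition versus untreated controls. Triplicates.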

Jurkat [2] = assay: Cytotoxicity against human Jurkat cells assessed as cell viability at 1 uM after 24 hrs by MTT assay relative to control; assay type: functional; settings: read-out: Activity
How it was run: (§2)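 Jurkat T-cell leukaemia line grown in RPMI 1640 with 10% FBS, 2 mM L-glutamine and gentamycin at 37 °C, 5% CO2, kept in log phase. Compounds were dissolved in DMSO and applied for 24 h. Cells were washed in HEPES-buffered medium (pH 7.4) and given MTT at 0.5 mg/mL for 45 min at 37 °C. Formazan was dissolved in DMSO and read at 570 nm. Viability is % of control, from three independent measurements.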

T47D [3] = assay: Growth inhibition of human T47D cells assessed as BrdU incorporation at 163.0 uM after 72 hrs by spectrophotometry; assay type: functional; settings: read-out: GI
How it was run: (§3)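 Each cell line was seeded at 10⁴ cells per mL and preincubated. Test agents were dissolved in DMSO, added at two examined concentrations (10 and 50 per mL by mass), and incubated for 72 h. The end-point was BrdU labeling and detection kit III read on an ELISA reader. Percent growth inhibition was calculated against untreated controls, in triplicate.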

[4] = Growth inhibition of HSF cells assessed as BrdU incorporation at 32.6 uM after 72 hrs by spectrophotometry; assay type: cell-based; settings: human, read-out: GI; how it was run: as §1
Jurkat [5] = assay: Cytotoxicity against human Jurkat cells assessed as decrease in cell viability after 24 hrs by MTT assay; assay type: functional, cell-based
How it was run: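 Jurkat cells grown in RPMI 1640/10% FBS at 37 °C, 5% CO2, with 24 h exposure to DMSO-dissolved compound. Read-out was MTT reduction: 0.5 mg/mL in HEPES-buffered medium for 45 min, formazan in DMSO, absorbance at 570 nm. IC50 was taken from 24 h dose–survival curves.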

[6] = Growth inhibition of HSF cells assessed as BrdU incorporation at 163.0 uM after 72 hrs by spectrophotometry; assay type: cell-based; settings: human, read-out: GI; how it was run: as §1
SiHa [7] = assay: Growth inhibition of human SiHa cells assessed as BrdU incorporation after 72 hrs by spectrophotometry; assay type: functional, cell-based
How it was run: (§4)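 Cancer cells were seeded at 10⁴ cells/mL, preincubated, then exposed for 72 h to DMSO-dissolved compound. Growth was read by BrdU labelling with ELISA spectrophotometry. IC50 was taken from 72 h dose–survival curves. Triplicates.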

SiHa [8] = assay: Growth inhibition of human SiHa cells assessed as BrdU incorporation at 32.6 uM after 72 hrs by spectrophotometry; assay type: functional; settings: read-out: GI; how it was run: as §1
[9] = Growth inhibition of african green monkey Vero cells assessed as BrdU incorporation at 32.6 uM after 72 hrs by spectrophotometry; assay type: cell-based; settings: chlorocebus sabaeus, read-out: GI; how it was run: as §1
[10] = Growth inhibition of human LS180 cells assessed as BrdU incorporation at 32.6 uM after 72 hrs by spectrophotometry; assay type: functional; settings: LS180, 72 h, read-out: GI; how it was run: as §1
Jurkat [11] = assay: Cytotoxicity against human Jurkat cells assessed as cell viability at 100 uM after 24 hrs by MTT assay relative to control; assay type: functional; settings: read-out: Activity; how it was run: as §2
[12] = Cytotoxicity against HSF cells assessed as cell viability at 1 uM after 24 hrs by MTT assay relative to control; assay type: cell-based; settings: human, read-out: Activity
How it was run: (§5)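 Normal human skin fibroblasts (HSF, primary line) were exposed to DMSO-dissolved compound for 24 h. Viability was read by MTT tetrazolium reduction and expressed against untreated control set at 100%.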

[13] = Cytotoxicity against HSF cells assessed as cell viability at 50 uM after 24 hrs by MTT assay relative to control; assay type: cell-based; settings: human, read-out: Activity; how it was run: as §5
T47D [14] = assay: Induction of apoptosis in human T47D cells after 72 hrs by annexin V-propidium iodide based assay; assay type: functional
How it was run: (§6)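 Cells were exposed for 72 h, then stained with an annexin V-FITC/propidium iodide detection kit. Apoptotic cells were counted by confocal microscopy using a 460–490 nm filter: yellow nuclei were early apoptosis, red were late, and unstained cells were living. 1000 cells were analysed per measurement, three independent measurements in all. Results are mean ± SD.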

T47D [15] = assay: Growth inhibition of human T47D cells assessed as BrdU incorporation at 32.6 uM after 72 hrs by spectrophotometry; assay type: functional; settings: read-out: GI; how it was run: as §3
T47D [16] = assay: Induction of DNA damage in human T47D cells at 32.6 uM by pulsed field gel electrophoresis; assay type: functional, cell-based
How it was run: (§7)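 After treatment at 32.6, cells were washed twice with PBS. DNA was isolated with lysing buffer plus proteinase K, then purified. Cells were prepared as agarose plugs and run by pulsed field electrophoresis on a 1% agarose gel containing propidium iodide, at 120 V for 1.5 h at room temperature. Experiments were repeated three times.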

SiHa [17] = assay: Induction of DNA damage in human SiHa cells at 32.6 uM by pulsed field gel electrophoresis; assay type: functional, cell-based; how it was run: as §7
[18] = Cytotoxicity against HSF cells assessed as cell viability at 100 uM after 24 hrs by MTT assay relative to control; assay type: cell-based; settings: human, read-out: Activity; how it was run: as §5
[19] = Induction of apoptosis in HSF cells after 72 hrs by annexin V-propidium iodide based assay; assay type: cell-based; settings: human; how it was run: as §6
[20] = Growth inhibition of human LS180 cells assessed as BrdU incorporation after 72 hrs by spectrophotometry; assay type: functional, cell-based; settings: LS180, 72 h; how it was run: as §4
LS180 = assay: Induction of DNA damage in human LS180 cells at 32.6 uM by pulsed field gel electrophoresis; assay type: functional, cell-based; how it was run: as §7
[21] = Growth inhibition of african green monkey Vero cells assessed as BrdU incorporation at 163.0 uM after 72 hrs by spectrophotometry; assay type: cell-based; settings: chlorocebus sabaeus, read-out: GI; how it was run: as §1
[22] = Growth inhibition of human LS180 cells assessed as BrdU incorporation at 163.0 uM after 72 hrs by spectrophotometry; assay type: functional; settings: LS180, 72 h, read-out: GI; how it was run: as §1
T47D [23] = assay: Growth inhibition of human T47D cells assessed as BrdU incorporation after 72 hrs by spectrophotometry; assay type: functional, cell-based; how it was run: as §4
Jurkat [24] = assay: Cytotoxicity against human Jurkat cells assessed as cell viability at 50 uM after 24 hrs by MTT assay relative to control; assay type: functional; settings: read-out: Activity; how it was run: as §2

For `NNC(=O)c1nnc2n(c1=O)CCN2c1cccc(Cl)c1`, the inhibition of growth at 163 µM (SiHa [1]) was 63%, the viability at 1 µM (Jurkat [2]) was 100% and the inhibition of growth at 163 µM (T47D [3]) was 40%. It also gave an inhibition at 72 h, 32.6 µM [4] of 0%, an IC50 (Jurkat [5]) of over 100 µM and an inhibition at 72 h, 163 µM [6] of 0%. For the same molecule, the IC50 (SiHa [7]) was 75.4 µM, the inhibition of growth at 32.6 µM (SiHa [8]) was 45% and the inhibition at 72 h, 32.6 µM [9] was 20%. For the same molecule, the inhibition of growth at 32.6 µM [10] was 42%, the viability at 100 µM (Jurkat [11]) was 115% and the viability at 24 h, 1 µM [12] was 108%. It also gave a viability at 24 h, 50 µM [13] of 113%, an Activity (T47D [14]) of 8.5% and an inhibition of growth at 32.6 µM (T47D [15]) of 26%. For the same molecule, the Activity (T47D [16]) was “Active”, the Activity (SiHa [17]) was “Active” and the viability at 24 h, 100 µM [18] was 105%. The Activity [19] was 1%, the IC50 [20] was over 100 µM and the Activity (LS180) was “Active”. The inhibition at 72 h, 163 µM [21] was 29%, the inhibition of growth at 163 µM [22] was 54% and the IC50 (T47D [23]) was over 100 µM. It also gave a viability at 50 µM (Jurkat [24]) of 116%.
